{"data": "Measured values of several laboratories", "note": "Each line is one published result; the experiments were not run side by side."}
{"SMILES": "COc1ccc(NC(=O)c2c(Nc3ccccc3)sc(C(=O)NN=Cc3ccc(Cl)cc3)c2NC(C)=O)cc1", "target or system": "HCT-116", "assay": "cell growth or viability, SRB", "conditions": "1 nM, 48 h", "quantity": "viability", "value": "101%"}
{"SMILES": "O=C1NC(=S)S/C1=C\\c1c2ccccc2c(-c2ccc(N(c3ccccc3)c3ccccc3)cc2)c2ccccc12", "target or system": "Streptococcus mutans", "assay": "microbial growth, broth dilution", "test system": "ATCC25175", "quantity": "MIC", "value": "> 1000 µg/mL"}
{"SMILES": "COc1ccc(NC(=O)c2c(Nc3ccccc3)sc(C#N)c2NC(=O)CNc2ccc([N+](=O)[O-])cc2)cc1", "target or system": "HCT-116", "assay": "cell growth or viability, SRB", "conditions": "10 nM, 48 h", "quantity": "viability", "value": "92.4%"}
{"SMILES": "O=C(O)CN1C(=O)/C(=C/c2ccc(-c3ccc(N(c4ccccc4)c4ccccc4)cc3)c3ccccc23)SC1=S", "target or system": "Streptococcus mutans", "assay": "microbial growth, broth dilution", "test system": "ATCC25175", "quantity": "MIC", "value": "1000 µg/mL"}
{"SMILES": "COc1ccc(NC(=O)c2c(Nc3ccccc3)sc(C#N)c2NC(=O)CNc2ccc(C)cc2)cc1", "target or system": "HCT-116", "assay": "cell growth or viability, SRB", "conditions": "100 µM, 48 h", "quantity": "viability", "value": "60.3%"}
{"SMILES": "O=C1O[C@H]([C@@H](O)CO)C(O)=C1O", "assay": "DPPH scavenging, absorbance", "conditions": "15 min", "quantity": "EC50", "value": "34 µM"}
{"SMILES": "Fc1ccc(NCc2c(-c3ccccn3)nc3ccccn23)cc1", "target or system": "Leishmania infantum", "assay": "parasite growth", "conditions": "5 days, intracellular, amastigote", "quantity": "EC50", "value": "12.6 µM"}
{"SMILES": "O=C1NC(=S)S/C1=C\\c1ccc(-c2ccc(N(c3ccccc3)c3ccccc3)cc2)c2ccccc12", "target or system": "Streptococcus mutans", "assay": "microbial killing, broth dilution", "test system": "ATCC25175", "quantity": "MBC", "value": "> 1000 µg/mL"}
{"SMILES": "COc1ccc(/C=C/c2coc3ccc(OC)cc3c2=O)cc1", "target or system": "HSC-2", "assay": "cell growth or viability, MTT", "conditions": "7 h", "quantity": "CC50", "value": "20 µM"}
{"SMILES": "O=C(O)CN1C(=O)/C(=C/c2ccc(-c3ccc(N(c4ccccc4)c4ccccc4)cc3)cc2)NC1=S", "target or system": "Streptococcus mutans", "assay": "microbial growth, broth dilution", "test system": "ATCC25175", "quantity": "MIC", "value": "62.5 µg/mL"}
{"SMILES": "Fc1ccc(Nc2c(-c3ccc(F)cn3)nc3ccccn23)cc1", "target or system": "Leishmania infantum", "assay": "parasite growth", "conditions": "5 days, intracellular, amastigote", "quantity": "EC50", "value": "12.6 µM"}
{"SMILES": "COc1ccc(NC(=O)c2c(Nc3ccccc3)sc(C(=O)NN=Cc3ccc(Br)cc3)c2NC(C)=O)cc1", "target or system": "HCT-116", "assay": "cell growth or viability, SRB", "conditions": "10 µM, 48 h", "quantity": "viability", "value": "59.6%"}
{"SMILES": "COc1cccnc1-c1nc2ccccn2c1N(C)c1ccc(F)cc1", "target or system": "Leishmania infantum", "assay": "parasite growth", "conditions": "intracellular, amastigote", "quantity": "EC50", "value": "1.58 µM"}
{"SMILES": "O=C(O)CN1C(=O)/C(=C/c2c3ccccc3c(-c3ccc(N(c4ccccc4)c4ccccc4)cc3)c3ccccc23)SC1=S", "target or system": "Streptococcus mutans", "assay": "microbial killing, broth dilution", "test system": "ATCC25175", "quantity": "MBC", "value": "> 1000 µg/mL"}
{"SMILES": "COc1cccnc1-c1nc2ccccn2c1Nc1ccc(F)cc1", "target or system": "Leishmania infantum", "assay": "parasite growth", "conditions": "5 days, intracellular, amastigote", "quantity": "EC50", "value": "31.6 µM"}
{"SMILES": "CNC(=O)c1cc(Oc2ccc(NC(=O)Nc3ccc(Cl)c(C(F)(F)F)c3)cc2)ccn1", "target or system": "HCT-116", "assay": "cell growth or viability, SRB", "conditions": "1 nM, 48 h", "quantity": "viability", "value": "100%"}
{"SMILES": "Fc1cc(F)cc(Nc2c(-c3ccccn3)nc3ccccn23)c1", "target or system": "Leishmania infantum", "assay": "parasite growth", "conditions": "5 days, intracellular, amastigote", "quantity": "EC50", "value": "5.01 µM"}
{"SMILES": "COc1ccc(C=NNC(=O)c2sc(Nc3ccccc3)c(C(=O)Nc3ccc(OC)cc3)c2NC(C)=O)cc1", "target or system": "HCT-116", "assay": "cell growth or viability, SRB", "conditions": "100 µM, 48 h", "quantity": "viability", "value": "40.2%"}
{"SMILES": "Cc1ccc2nc(-c3ccccc3)c(CNc3ccc(F)cc3)n2c1", "target or system": "Leishmania infantum", "assay": "parasite growth", "conditions": "intracellular, amastigote", "quantity": "IC50", "value": "> 64 µM"}
{"SMILES": "O=C1NC(=S)S/C1=C\\c1ccc(-c2ccc(N(c3ccccc3)c3ccccc3)cc2)cc1", "target or system": "Streptococcus pyogenes", "assay": "microbial killing, broth dilution", "test system": "ATCC19615", "quantity": "MBC", "value": "> 1000 µg/mL"}
